# According to ChEMBL document CHEMBL3400052, “Development of a time-resolved fluorescence probe for evaluation of competitive binding to the cholecystokinin 2 receptor” (Bioorg Med Chem, 2015):
# pKi: −log10 of the molar value. The source made the active and inactive calls. The rule behind the calls is not given here. Where a SMILES comes first, the peptide text is derived from it. [ ]: non-standard residue; d: D form. The star is where a group is joined. Hexanoyl(6-N3) = [N-]=[N+]=NCCCCCC(=O)*; Azidoacetyl = [N-]=[N+]=NCC(=O)*; X1 = C#CCCCCOCCOCCOCCOCCOCC(=O)*; Nle = CCCC[C@H](N)C(=O)O
# What was measured:
# [1] = Retention time of the compound by reverse phase HPLC analysis; format: physicochemical
# [2] = target: T1, Gastrin/cholecystokinin type B receptor (Homo sapiens, UniProt P32239); assay: (§1) Displacement of Eu-DTPA-PEGO-CCK4 from human cholecystokinin 2 receptor overexpressed in HEK-293 cells co-expressing human MC4R after 1 hr by time resolved fluorescence-based competition binding assay; format: cell-based, HEK293
# T1 sequence (P32239 whole entry): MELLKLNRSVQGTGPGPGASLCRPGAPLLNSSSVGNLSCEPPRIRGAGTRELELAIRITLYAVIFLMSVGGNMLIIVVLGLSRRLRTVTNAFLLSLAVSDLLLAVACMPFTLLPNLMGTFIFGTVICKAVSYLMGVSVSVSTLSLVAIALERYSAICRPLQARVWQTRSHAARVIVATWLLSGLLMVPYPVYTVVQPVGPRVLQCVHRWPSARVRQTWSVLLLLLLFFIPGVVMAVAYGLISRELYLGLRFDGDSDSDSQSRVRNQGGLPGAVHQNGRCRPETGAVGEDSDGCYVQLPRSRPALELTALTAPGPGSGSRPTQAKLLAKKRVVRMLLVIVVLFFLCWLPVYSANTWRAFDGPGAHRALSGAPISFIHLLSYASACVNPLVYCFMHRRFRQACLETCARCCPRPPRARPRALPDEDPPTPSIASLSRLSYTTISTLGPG
# Summary of the method: (§2)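 HEK-293 cells engineered to co-express hCCK2R and hMC4R, grown in DMEM/10% FBS with zeocin and geneticin, seeded 240,000 per well in six-well plates. Each well received binding buffer (DMEM, HEPES, BSA, 1,10-phenanthroline, leupeptin, bacitracin, pH 7.4) containing 15 nM Eu probe plus competitor at 10^-12 to 10^-5 M. Incubation 1 h at 37 °C, then scraping, three washes, Enhancement Solution 1 h at 37 °C, Eu TRF read.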
# [3] = target: T2, Gastrin/cholecystokinin type B receptor (Homo sapiens) (UniProt P32239); assay: Displacement of Eu-DTPA-PEGO-CCK4 from human cholecystokinin 2 receptor overexpressed in HEK-293 cells co-expressing human MC4R after 1 hr by time resolved fluorescence-based competition binding assay relative to acetylated […]; format: cell-based; conditions: HEK293
# T2 sequence (whole entry): T1 sequence (P32239 whole entry)
# [4] = Retention time of the compound by analytical HPLC method; format: physicochemical
# [5] = target: T2, Gastrin/cholecystokinin type B receptor (Homo sapiens); assay: as §1; format: cell-based; conditions: HEK293; summary of the method: as §2
Compound,Retention_time [1] [min],pKi [2],Ratio [3],Retention_time [4] [min],inhibition [5]
CCCC[C@H](NC(=O)[C@H](Cc1c[nH]c2ccccc12)NC(=O)COCC(=O)NCCCOCCOCCOCCCNC(=O)CN(CCN(CCN(CC(=O)O)CC(=O)O)CC(=O)O)CC(=O)O)C(=O)N[C@@H](CC(=O)O)C(=O)N[C@@H](Cc1ccccc1)C(N)=O,22.9,–,–,–,–
CCCC[C@H](NC(=O)[C@H](Cc1c[nH]c2ccccc12)NC(=O)COCCOCCOCCOCCOCCCCc1cn(CCCCCCOc2cc(OCCCCCCn3cc(CCCCOCCOCCOCCOCCOCC(=O)N[C@@H](Cc4c[nH]c5ccccc45)C(=O)N[C@@H](CCCC)C(=O)N[C@@H](CC(=O)O)C(=O)N[C@@H](Cc4ccccc4)C(N)=O)nn3)cc(OCCCCCCn3cc(CCCCOCCOCCOCCOCCOCC(=O)N[C@@H](Cc4c[nH]c5ccccc45)C(=O)N[C@@H](CCCC)C(=O)N[C@@H](CC(=O)O)C(=O)N[C@@H](Cc4ccccc4)C(N)=O)nn3)c2)nn1)C(=O)N[C@@H](CC(=O)O)C(=O)N[C@@H](Cc1ccccc1)C(N)=O,19.8,7.52,0.2,25.12,–
NC(=O)[C@H](CO)NC(=O)CCCCCn1cc(CN(Cc2cn(CCCCCC(=O)N[C@@H](CO)C(N)=O)nn2)Cc2cn(CCCCCC(=O)N[C@@H](CO)C(N)=O)nn2)nn1,–,–,–,–,inactive
NC(=O)[C@H](CO)NC(=O)CCCCCn1cc(COc2cc(OCc3cn(CCCCCC(=O)N[C@@H](CO)C(N)=O)nn3)cc(OCc3cn(CCCCCC(=O)N[C@@H](CO)C(N)=O)nn3)c2)nn1,–,–,–,–,inactive
CCCC[C@H](NC(=O)[C@H](Cc1c[nH]c2ccccc12)NC(=O)CCCCCn1cc(COc2cc(OCc3cn(CCCCCC(=O)N[C@@H](Cc4c[nH]c5ccccc45)C(=O)N[C@@H](CCCC)C(=O)N[C@@H](CC(=O)O)C(=O)N[C@@H](Cc4ccccc4)C(N)=O)nn3)cc(OCc3cn(CCCCCC(=O)N[C@@H](Cc4c[nH]c5ccccc45)C(=O)N[C@@H](CCCC)C(=O)N[C@@H](CC(=O)O)C(=O)N[C@@H](Cc4ccccc4)C(N)=O)nn3)c2)nn1)C(=O)N[C@@H](CC(=O)O)C(=O)N[C@@H](Cc1ccccc1)C(N)=O,16.6,8.43,2,22.42,–
CCCC[C@H](NC(=O)[C@H](Cc1c[nH]c2ccccc12)NC(=O)CN=[N+]=[N-])C(=O)N[C@@H](CC(=O)O)C(=O)N[C@@H](Cc1ccccc1)C(N)=O (Azidoacetyl-W[Nle]DF-NH2),14.6,–,–,–,–
C#CCCCCOCCOCCOCCOCCOCC(=O)N[C@@H](Cc1c[nH]c2ccccc12)C(=O)N[C@@H](CCCC)C(=O)N[C@@H](CC(=O)O)C(=O)N[C@@H](Cc1ccccc1)C(N)=O (X1-W[Nle]DF-NH2),16.9,–,–,–,–
CCCC[C@H](NC(=O)[C@H](Cc1c[nH]c2ccccc12)NC(=O)Cn1cc(CN(Cc2cn(CC(=O)N[C@@H](Cc3c[nH]c4ccccc34)C(=O)N[C@@H](CCCC)C(=O)N[C@@H](CC(=O)O)C(=O)N[C@@H](Cc3ccccc3)C(N)=O)nn2)Cc2cn(CC(=O)N[C@@H](Cc3c[nH]c4ccccc34)C(=O)N[C@@H](CCCC)C(=O)N[C@@H](CC(=O)O)C(=O)N[C@@H](Cc3ccccc3)C(N)=O)nn2)nn1)C(=O)N[C@@H](CC(=O)O)C(=O)N[C@@H](Cc1ccccc1)C(N)=O,15.1,8.92,5,21.18,–
CCCC[C@H](NC(=O)[C@H](Cc1c[nH]c2ccccc12)NC(=O)CCCCCN=[N+]=[N-])C(=O)N[C@@H](CC(=O)O)C(=O)N[C@@H](Cc1ccccc1)C(N)=O ({Hexanoyl(6-N3)}-W[Nle]DF-NH2),17.7,–,–,–,–
CCCC[C@H](NC(=O)[C@H](Cc1c[nH]c2ccccc12)NC(C)=O)C(=O)N[C@@H](CC(=O)O)C(=O)N[C@@H](Cc1ccccc1)C(N)=O (Ac-W[Nle]DF-NH2),13.3,8.21,1,17.47,–
